Where two headings read alike, the source gives them in different places.
What was measured:
[1] = target: rat TRPV1 (Rattus norvegicus, UniProt O35433); test: Vanilloid-induced 45Ca2+ uptake in TRPV1/HaCaT cells; assay type: cell-based; conditions: for Effect on CAPS-induced 45Ca2+ uptake (in words): 2 μM CAPS, up to highest concentration 4 mM
[2] = 1:1 complexes; cited from earlier work
[3] = cited from earlier work
[4] = test system: CD1 mice; test: Eye wipe test; assay type: in vivo; conditions: 100 μM CAPS dropped into the eye with 1 mM CoCl2 or 5 μM CapZ, n = 8
Outline: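 Defensive eye-wiping movements were then counted. Data were means ± SD from eight independent experiments. Inhibition was tested by paired t test (P < 0.05).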

[5] = target: T1, TRPV1 (Rattus norvegicus, UniProt O35433); test: Cobalt histochemistry on 3T3 cell line expressing TRPV1 ectopically; assay type: cell-based; conditions: 10 min, ± S.D.
T1 sequence (O35433 whole entry): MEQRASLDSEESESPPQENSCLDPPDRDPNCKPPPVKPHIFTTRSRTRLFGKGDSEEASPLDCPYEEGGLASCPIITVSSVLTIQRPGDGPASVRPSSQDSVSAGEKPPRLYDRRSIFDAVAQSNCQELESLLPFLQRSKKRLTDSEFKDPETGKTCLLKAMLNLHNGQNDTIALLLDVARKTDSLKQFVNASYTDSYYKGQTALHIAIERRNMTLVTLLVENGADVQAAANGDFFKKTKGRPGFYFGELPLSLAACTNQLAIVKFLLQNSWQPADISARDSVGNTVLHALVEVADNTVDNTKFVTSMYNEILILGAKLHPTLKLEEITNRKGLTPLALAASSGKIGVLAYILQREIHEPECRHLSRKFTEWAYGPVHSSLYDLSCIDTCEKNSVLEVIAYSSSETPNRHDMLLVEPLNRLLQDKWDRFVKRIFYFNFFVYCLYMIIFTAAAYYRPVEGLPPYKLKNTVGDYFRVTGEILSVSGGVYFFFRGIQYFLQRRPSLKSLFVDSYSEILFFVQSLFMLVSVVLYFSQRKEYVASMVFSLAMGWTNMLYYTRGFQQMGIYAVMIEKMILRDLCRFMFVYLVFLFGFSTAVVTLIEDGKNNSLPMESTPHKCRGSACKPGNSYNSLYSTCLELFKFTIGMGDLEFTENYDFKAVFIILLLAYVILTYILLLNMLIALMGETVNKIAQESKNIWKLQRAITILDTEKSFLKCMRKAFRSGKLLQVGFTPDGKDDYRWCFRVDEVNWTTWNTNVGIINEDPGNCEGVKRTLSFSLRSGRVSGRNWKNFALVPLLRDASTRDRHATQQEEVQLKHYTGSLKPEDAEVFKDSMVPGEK

[6] = target: T1, TRPV1; test: Cobalt histochemistry on HaCaT cell line expressing TRPV1 ectopically; assay type: cell-based; conditions: 20 μM CAPS + 5 mM Co2+; CapZ 300 nM-100 μM, RuRed 500 nM-100 μM
[7] = target: rat TRPV1 D646N mutant (Rattus norvegicus, UniProt O35433, D646N); test: CAPS-evoked 45Ca2+ influx in cells expressing the TRPV1 D646N point mutant; assay type: cell-based; conditions: read-out: IC50, 45Ca2+ influx, 4 μM CAPS
Sequence of rat TRPV1 D646N mutant (O35433 whole entry D646N): as the sequence (O35433 whole entry) above, with D646N counted along it

[8] = target: rat TRPV1 Y627W mutant (Rattus norvegicus, UniProt O35433, Y627W); test: CAPS-evoked 45Ca2+ influx in cells expressing the TRPV1 Y627W point mutant; assay type: cell-based; conditions: read-out: IC50, 45Ca2+ influx, 4 μM CAPS
Sequence of rat TRPV1 Y627W mutant (O35433 whole entry Y627W): as the sequence (O35433 whole entry) above, with Y627W counted along it

[9] = target: rat TRPV1 E651W mutant (Rattus norvegicus, UniProt O35433, E651W); test: CAPS-evoked 45Ca2+ influx in cells expressing the TRPV1 E651W point mutant; assay type: cell-based; conditions: read-out: IC50, 45Ca2+ influx, 4 μM CAPS
Sequence of rat TRPV1 E651W mutant (O35433 whole entry E651W): as the sequence (O35433 whole entry) above, with E651W counted along it

[10] = target: wild-type TRPV1 (Rattus norvegicus, UniProt O35433); test: CAPS-evoked 45Ca2+ influx in cells transiently transfected with wild-type TRPV1; assay type: cell-based; conditions: read-out: IC50, 45Ca2+ influx, 4 μM CAPS
Sequence of wild-type TRPV1 (O35433 whole entry): as the sequence (O35433 whole entry) above

[11] = test system: TRPV1+ dorsal root ganglion neurons; test: Cobalt histochemistry in primary DRG sensory neuron cultures; assay type: cell-based, rat; conditions: 20 μM CAPS, Co2+-uptake medium
[12] = test system: 3T3 cell line; test: Cobalt histochemistry on 3T3 cell line without TRPV1; assay type: cell-based; conditions: 20 μM CAPS + 5 mM Co2+
[13] = target: rat TRPV1 N628W mutant (Rattus norvegicus, UniProt O35433, N628W); test: CAPS-evoked 45Ca2+ influx in cells expressing the TRPV1 N628W point mutant; assay type: cell-based; conditions: read-out: IC50, 45Ca2+ influx, 4 μM CAPS
Sequence of rat TRPV1 N628W mutant (O35433 whole entry N628W): as the sequence (O35433 whole entry) above, with N628W counted along it

[14] = target: TRPV1/3T3 cells (Rattus norvegicus, UniProt O35433); test: CAPS-induced TRPV1-mediated 45Ca2+ accumulation with VGCC blocker; assay type: cell-based; conditions: data not shown
Sequence of TRPV1/3T3 cells (O35433 whole entry): as the sequence (O35433 whole entry) above

Sequence of rat TRPV1 (O35433 whole entry): as above

`CN(C)CCC=C1c2ccccc2CCc2ccccc21` [AMI, Amitriptyline, reference compound] gave an IC50 [1] of 20 µM.
For `COc1cc(CNC(=O)CCCC/C=C/C(C)C)ccc1O` [CAPS, capsaicin, reference compound], the “Concentration causing full activation (EC100) of TRPV1” value ([1]; pH 7.5, 45Ca2+ uptake assay) was “Approximately 1 μM”.
For `[Ca+2]` [Ca^2+], the “Stability constant of the complex formed between M2+ and tryptophan” value (from here on “Stability constant”) [2] is listed as 2.55 ± 0.08 and the Ionic radius [3] is listed as 100 picometres.
In the case of `Oc1cc2c(cc1O)CN(C(=S)NCCc1ccc(Cl)cc1)CCC2` [CapZ, capsazepine, reference compound], the “Effect on vanilloid-evoked eye wiping movements” value [4] is reported as “Inhibition”, the “Mean gray value (intracellular CoS)” value ([5]; CAPS + Co2+ + CapZ (5 μM CapZ), n = 100) is reported as 76.92 ± 22.21 and the “Effect on CAPS-induced cellular Co2+ accumulation” value [6] is reported as “inhibited the cellular entry of Co^2+ in a dose-dependent manner”.
Molecule `[Co+2]` [Co^2+] has an IC50 [7] of 25.7 µM, an IC50 [8] of 18.6 µM and an IC50 ([1]; read-out: IC50 of Co2+, in the presence of 0 μM cold Ca2+) of 7.94 µM. The IC50 ([1]; read-out: IC50 of Co2+, in the presence of 0.0625 μM CAPS) was 94.8 µM, the IC50 ([1]; read-out: IC50 of Co2+, in the presence of 0.125 μM CAPS) was 58 µM and the IC50 ([1]; read-out: IC50 of Co2+, in the presence of 0.25 μM CAPS) was 73.2 µM. It also gave an IC50 ([1]; read-out: IC50 of Co2+, in the presence of 0.5 μM CAPS) of 32.6 µM, an IC50 ([1]; read-out: IC50 of Co2+, in the presence of 1 μM CAPS) of 19.2 µM and an IC50 ([1]; read-out: IC50 of Co2+, in the presence of 2 μM CAPS) of 22.6 µM. For the same molecule, the IC50 ([1]; read-out: IC50 of Co2+, in the presence of 4 μM CAPS) was 15.6 µM, the IC50 ([1]; read-out: IC50 of Co2+, in the presence of 15.625 μM cold Ca2+) was 51.2 µM and the IC50 ([1]; read-out: IC50 of Co2+, in the presence of 31.25 μM cold Ca2+) was 72.7 µM. The IC50 ([1]; read-out: IC50 of Co2+, in the presence of 62.5 μM cold Ca2+) was 79.1 µM, the IC50 ([1]; read-out: IC50 of Co2+, in the presence of 125 μM cold Ca2+) was 189 µM and the “Stability constant” value [2] was 4.34 ± 0.07. The Ionic radius [3] was 65 picometres, the IC50 [9] was 15.3 µM and the IC50 [10] was 18.3 µM. For the same molecule, the “Effect on vanilloid-evoked eye wiping movements” value [4] was “decreased the frequency of vanilloid-evoked defending movements”, the “CAPS-induced Co2+ accumulation in sensory neurons” value [11] was “enters into the cytosol of specific PNS sensory neurons” and the “Co2+ staining in the absence of TRPV1” value [12] was “No substantial staining”. The IC50 [13] was 16.4 µM and the “Mean gray value (intracellular CoS)” value ([5]; CAPS + Co2+ (20 μM CAPS + 5 mM Co2+), n = 111) was 124.4 ± 21.51.
For `[Cu+2]` [Cu^2+], the “Stability constant” value [2] is listed as 8.05 ± 0.05 and the Ionic radius [3] is listed as 73 picometres.
With `[La+3]` [La^3+] the “Effect on CAPS-induced 45Ca2+ uptake (in words)” value (“Effect … (in words)” for short) ([1]; TRPV1/HaCaT cells) was “little or no effect”.
In the case of `[Mg+2]` [Mg^2+], the “Effect … (in words)” value ([1]; TRPV1/HaCaT cells) is listed as “little or no effect”, the “Stability constant” value [2] is listed as 2.84 ± 0.08 and the Ionic radius [3] is listed as 72 picometres.
In the case of `[Mn+2]` [Mn^2+], the “Effect … (in words)” value ([1]; TRPV1/HaCaT cells) is given as “little or no effect”, the “Stability constant” value [2] is given as 3.34 ± 0.05 and the Ionic radius [3] is given as 67 picometres.
In the case of `[Ni+2]` [Ni^2+], the “Stability constant” value [2] is given as 5.31 ± 0.06 and the Ionic radius [3] is given as 69 picometres.
`N.N.N.N.N.N.N.N.N.N.N.N.N.N.[Cl-].[Cl-].[Cl-].[Cl-].[Cl-].[Cl-].[O-2].[O-2].[Ru+3].[Ru+3].[Ru+4]` [RuRed, Ruthenium Red, reference compound] showed an IC50 [7] of 12.8 µM, an IC50 [8] of 0.26 µM and an IC50 [9] of 0.94 µM. The IC50 [10] was 0.87 µM, the IC50 [13] was 1.33 µM and the “Effect on CAPS-induced cellular Co2+ accumulation” value [6] was “blocked”.
In the case of `[Zn+2]` [Zn^2+], the “Effect … (in words)” value ([1]; TRPV1/HaCaT cells) is given as “only partial inhibitor”, the “Decrease of the maximal ion influx achieved” value ([1]; TRPV1/HaCaT cells, CAPS-induced 45Ca2+ uptake) is given as 30% and the “Stability constant” value [2] is given as 5.00 ± 0.08. The Ionic radius [3] was 74 picometres.
For `COC(=O)C1=C(C)NC(C)=C(C(=O)OCC(C)C)C1c1ccccc1[N+](=O)[O-]` (stereo not shown) [nisoldipine], the “Effect on CAPS-induced TRPV1-mediated 45Ca2+ accumulation” value [14] was “did not decrease”.
